Rows were chosen to be rich in hits. Some 3.2% of all compounds tested hit in one or more screens of this group.
MEKK2 WT-MEK5: raises or lowers MEK5 binding to wildtype human MEKK2 PB1 domain; bead flow cytometry, Alexa488-MEK5 binding to MEKK2 WT; actives lie on both sides; binding response (% of control), % at 10 µM; Q9Y2U5; 1.1% of 290,000 active; AID 1531; in the data active means binding response below about 67% or above about 130%
MEKK3 PB1 HTS: modulators (inhibitors or enhancers) of MEK5 binding to human MEKK3 PB1 domain; 1.4% of 290,000 active; binding response (% of control), % at 10 µM; Q99759; bead-based flow cytometry, Alexa488-MEK5 binding to MEKK3; actives lie on both sides; 0 = blocked by unlabeled MEK5, 100 = vehicle;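 active means binding response more than 3 SD above or below the average of its plate-row segment, actives on both sides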;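 further: Alexa488 bead fluorescence after subtracting the streptavidin-only scavenger bead signal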
Pemphigus Ab inh: human desmoglein-3 autoantibody binding inhibition; P32926; DSG3-coupled beads, scFv-anti-DSG3-GFP binding, flow cytometry; hits give low values; binding (percent of control), % at 10 µM; 0.48% of 310,000 active; AID 588358;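 active means binding more than 3 SD below its plate's average and above zero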;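 further: hits lower antibody fragment binding to DSG3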
UBC13 inh: inhibitors of human UBC13 polyubiquitin chain formation | TR-FRET | P61088 | 0.47% of 330,000 active | inhibition, % at 20 µM; in the data active means inhibition above about 45%, passing the limit was not always enough
Apaf-1 inh: human Apaf-1 inhibition | O14727 | reconstituted apoptosome caspase-3 activity, DEVD-Rh110 fluorescence | inhibition, % at 20 µM | 0.71% of 330,000 active | AID 489030; active means inhibition of at least 40% at 20 µM
Target sequence (O14727 whole entry, looked up): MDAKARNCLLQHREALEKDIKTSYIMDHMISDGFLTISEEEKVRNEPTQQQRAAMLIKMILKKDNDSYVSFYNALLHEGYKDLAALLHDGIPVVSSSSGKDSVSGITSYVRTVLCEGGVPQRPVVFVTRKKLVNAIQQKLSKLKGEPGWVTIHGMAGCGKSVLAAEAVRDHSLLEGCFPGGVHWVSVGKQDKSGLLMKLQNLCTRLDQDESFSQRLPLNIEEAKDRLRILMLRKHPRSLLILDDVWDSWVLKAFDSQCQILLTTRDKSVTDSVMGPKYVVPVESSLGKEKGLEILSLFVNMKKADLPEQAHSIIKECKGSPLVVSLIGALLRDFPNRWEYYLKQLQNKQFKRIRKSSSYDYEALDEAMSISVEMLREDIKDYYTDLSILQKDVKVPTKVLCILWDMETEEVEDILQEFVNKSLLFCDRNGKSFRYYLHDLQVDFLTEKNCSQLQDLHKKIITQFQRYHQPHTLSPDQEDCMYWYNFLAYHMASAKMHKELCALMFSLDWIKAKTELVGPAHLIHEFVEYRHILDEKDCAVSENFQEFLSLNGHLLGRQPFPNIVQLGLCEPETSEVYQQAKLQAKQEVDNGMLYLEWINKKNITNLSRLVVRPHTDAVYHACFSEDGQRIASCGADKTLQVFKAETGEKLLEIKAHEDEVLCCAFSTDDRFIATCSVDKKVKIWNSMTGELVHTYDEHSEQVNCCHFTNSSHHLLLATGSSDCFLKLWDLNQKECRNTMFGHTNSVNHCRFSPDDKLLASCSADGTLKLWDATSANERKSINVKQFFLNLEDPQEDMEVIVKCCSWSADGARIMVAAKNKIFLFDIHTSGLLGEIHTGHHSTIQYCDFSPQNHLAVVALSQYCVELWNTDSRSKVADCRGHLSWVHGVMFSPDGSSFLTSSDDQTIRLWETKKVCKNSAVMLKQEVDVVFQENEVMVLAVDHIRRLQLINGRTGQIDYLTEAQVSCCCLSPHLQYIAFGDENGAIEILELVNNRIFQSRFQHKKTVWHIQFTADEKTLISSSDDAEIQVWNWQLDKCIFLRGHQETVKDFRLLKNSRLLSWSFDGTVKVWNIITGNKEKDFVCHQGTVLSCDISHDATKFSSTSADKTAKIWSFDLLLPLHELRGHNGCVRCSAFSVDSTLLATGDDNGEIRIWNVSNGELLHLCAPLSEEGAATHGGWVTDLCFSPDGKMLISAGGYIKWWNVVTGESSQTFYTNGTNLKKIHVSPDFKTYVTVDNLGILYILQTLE
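System: reconstituted apoptosome with Apaf-1, cytochrome c, caspase-9, procaspase-3, dATP; Signal: Rh110 fluorescence intensity; Schedule: 30 min compound preincubation, 50 min activation, room temperature; Reagent: cytochrome c trigger plus (Z-DEVD)2-Rh110 caspase-3 substrate.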
MEKK2mut PB1 HTS: signal of MEK5 binding to mutant human MEKK2 PB1 domain; bead flow cytometry, Alexa488-MEK5 binding to MEKK2 mutant; percent response, % at 10 µM; 0.35% of 290,000 active; AID 1530; in the data active means percent response above about 24%, passing the limit was not always enough
MEKK2wt confirm: raises or lowers MEK5 binding to wildtype human MEKK2, retest. bead flow cytometry, Alexa488-MEK5 binding to MEKK2 WT; actives lie on both sides. 2.4% of 5,900 active. binding response (% of control), % at 10 µM. shares compounds with MEKK3 PB1 HTS. AID 1892; in the data active means binding response below about 16% or above about 210%; inactive means in between
MEKK2mut confirm: signal of MEK5 binding to mutant human MEKK2, retest; shares compounds with MEKK3 PB1 HTS; bead flow cytometry, Alexa488-MEK5 binding to MEKK2 mutant; percent response, % at 10 µM; 2% of 5,900 active; AID 1893; in the data active means percent response mostly above about 71%, no sharp cut-off; inactive means mostly below about 38%;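 further: higher means compound restores mutant binding toward wildtype level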
MEKK3 confirm: MEKK3-MEK5 PB1 inhibition, single concentration confirmation. 1.8% of 5,900 active. bead flow cytometry, Alexa488-MEK5 binding to MEKK3; hits give low values. shares compounds with MEKK3 PB1 HTS. binding response (% of control), % at 10 µM. AID 1894;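 active means binding response below 72% of control, or above a set upper limit, though filed actives all read lower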
Large screens that a line does not name were inactive (follow-up assays come after a bar, where shown); [ ] = another dose, or the depositor's remark.

[O-][N+](=Cc1c(Cl)cccc1Cl)CC1(O)CCCCC1	none (no result: MEKK2 WT-MEK5, MEKK3 PB1 HTS, UBC13 inh, Apaf-1 inh, MEKK2mut PB1 HTS)
CCCCNc1c([N+](=O)[O-])cc(C(=O)O)cc1[N+](=O)[O-]	MEKK3 PB1 HTS 138 | MEKK2wt confirm inactive | MEKK2mut confirm inactive | MEKK3 confirm inactive
Cc1ccccc1Nc1nnc(SCc2cc(=O)n3ccsc3n2)s1	none
COc1ccc(NC(=O)N/C=C/c2ccco2)cc1	none
CCN(CC)C(=O)COc1coc(CN2CCN(c3ccccc3F)CC2)cc1=O	none
Cn1c(=O)n(C)c2cc(S(=O)(=O)NCc3ccccc3)ccc21	none
Cc1cccc(NC(=O)c2cccc(S(=O)(=O)N(C)C3CCCCC3)c2)n1	none (no result: MEKK2 WT-MEK5, MEKK3 PB1 HTS, UBC13 inh, Apaf-1 inh, MEKK2mut PB1 HTS)
Cc1nn(-c2ccccc2)c(=O)c2ccccc12	none
CSc1cccc(NC(=S)N(CCCN2CCCC2)Cc2cccs2)c1	none (no result: Pemphigus Ab inh)
c1cc(CNCCCN2CCOCC2)ccn1	none
O=C(Cn1cnc2cc([N+](=O)[O-])ccc2c1=O)Nc1cccc2ccccc12	none
COC(=O)c1ccc(CNC(=O)COC(=O)/C=C/c2cccc(OC)c2)cc1	none (no result: MEKK2 WT-MEK5, MEKK3 PB1 HTS, UBC13 inh, Apaf-1 inh, MEKK2mut PB1 HTS)
Cc1ccc(OCC(=O)N/N=C/c2cn(Cc3ccccc3)c3ccccc23)cc1	MEKK3 PB1 HTS 143 | MEKK2wt confirm inactive | MEKK2mut confirm inactive | MEKK3 confirm inactive
COc1ccc(/C=N/S(=O)(=O)CCc2ccccc2)c(OC)c1	MEKK3 PB1 HTS 69[inhibitor] | MEKK2wt confirm inactive | MEKK2mut confirm inactive | MEKK3 confirm inactive
CCOC(=O)/C(C#N)=C\c1c(OCC)n(CC)c2ccccc12	MEKK3 PB1 HTS 134 | MEKK2wt confirm inactive | MEKK2mut confirm inactive | MEKK3 confirm inactive
CCCC(=O)Nc1nnc(SCC(=O)Nc2ccc(OCC)cc2)s1	none (no result: MEKK2 WT-MEK5, MEKK3 PB1 HTS, UBC13 inh, Apaf-1 inh, MEKK2mut PB1 HTS)
COc1cccc(NC(=O)Cn2c(=O)oc3ccccc32)c1	none (no result: Pemphigus Ab inh)
Cc1ccc(-c2cc(C(=O)N/N=C/c3ccc(Cl)cc3)n[nH]2)o1	none (no result: Pemphigus Ab inh)
COc1ccc(N2CCN(S(=O)(=O)CCNC(=O)C3CC3)CC2)cc1	none (no result: MEKK2 WT-MEK5, MEKK3 PB1 HTS, MEKK2mut PB1 HTS)
CCCC(=O)NCn1nnc(-c2ccc(Cl)cc2)n1	MEKK3 PB1 HTS 221.0, MEKK2mut PB1 HTS active (no result: UBC13 inh, Apaf-1 inh) | MEKK2wt confirm inactive | MEKK2mut confirm inactive | MEKK3 confirm inactive
COc1cccc(C(=O)Nc2cccc(-c3ccc(N4CCOCC4)nn3)c2)c1OC	none (no result: MEKK2 WT-MEK5, MEKK3 PB1 HTS, MEKK2mut PB1 HTS)
CC1=C(C(=O)Nc2ccccc2)C(c2ccc(Cl)cc2)n2c(s/c(=C/c3cccc(OCC(=O)O)c3)c2=O)=N1 (stereo not drawn)	MEKK2 WT-MEK5 40.0[inhibitor] | MEKK2wt confirm inactive | MEKK2mut confirm inactive | MEKK3 confirm inactive
COc1ccccc1NC(=O)NC(N)=O	none
O=C(Cc1ccc(Cl)cc1Cl)NCc1cccnc1	none
COc1ccccc1OCc1nc(C#N)c(NCCCn2ccnc2)o1	none
O=C(O)c1ccc2nc(CO)[nH]c2c1	MEKK2 WT-MEK5 2.0[inhibitor], MEKK3 PB1 HTS 2.0[inhibitor] | MEKK2wt confirm inactive | MEKK2mut confirm inactive | MEKK3 confirm inactive
O=C(/C=C/c1cn(CC(O)CN2CCCCC2)c2ccccc12)c1ccccc1 (stereo not drawn)	MEKK2 WT-MEK5 141 (no result: Pemphigus Ab inh, UBC13 inh, Apaf-1 inh) | MEKK2wt confirm inactive | MEKK2mut confirm inactive | MEKK3 confirm inactive
Cc1cccc(C(=O)NCC(=O)Nc2ccc(S(=O)(=O)Nc3nc(C)cc(C)n3)cc2)c1	none
Cc1ccc(NC(=O)c2ccc(NCCCN3CCC(C)CC3)c([N+](=O)[O-])c2)cc1F	MEKK2 WT-MEK5 158.0 | MEKK2wt confirm inactive | MEKK2mut confirm inactive | MEKK3 confirm inactive
COc1ccccc1Nc1nnc(SCc2cc(=O)n3cc(C)ccc3n2)s1	MEKK3 PB1 HTS 142 | MEKK2wt confirm inactive | MEKK2mut confirm inactive | MEKK3 confirm inactive
O=C(CNC(=O)c1ccco1)OCc1ccccc1F	none (no result: MEKK2 WT-MEK5, MEKK3 PB1 HTS, MEKK2mut PB1 HTS)
O=C1S/C(=C\c2ccc(O)c([N+](=O)[O-])c2)C(=O)N1c1ccccc1Cl	MEKK3 PB1 HTS 74.0[inhibitor] | MEKK2wt confirm inactive | MEKK2mut confirm inactive | MEKK3 confirm inactive
CC(Oc1ccccc1)C(=O)Nc1cccc([N+](=O)[O-])c1 (stereo not drawn)	none
CCCOc1ccc(C(=O)NCCC(=O)NCCCC(=O)O)cc1	MEKK3 PB1 HTS 130.0 | MEKK2wt confirm inactive | MEKK2mut confirm inactive | MEKK3 confirm inactive
COc1ccc(C(=O)C[n+]2ccccc2C)cc1	MEKK3 PB1 HTS 143 | MEKK2wt confirm inactive | MEKK2mut confirm inactive | MEKK3 confirm inactive
CCCCNC(=O)C1C2C=CC(C2)C1C(=O)O (stereo not drawn)	MEKK3 PB1 HTS 149 (no result: Pemphigus Ab inh) | MEKK2wt confirm inactive | MEKK2mut confirm inactive | MEKK3 confirm inactive
CCc1ccc(-c2csc(-c3c[nH]c4ccccc34)n2)cc1	none
COC(=O)c1cccc(-n2c(C)cc(C=O)c2C)c1	none
CCOC(=O)c1c(NC(=O)C2CCCN(S(=O)(=O)c3ccccc3)C2)sc2c1CCCC2 (stereo not drawn)	none

Assay outcomes from PubChem BioAssay.
